Laboratory results published in ChEMBL document CHEMBL1134847, “Development of orally active nonpeptidic inhibitors of human neutrophil elastase” (J Med Chem, 2001).
Values after ≈ are worked out from the molar mass of the structure shown.

Columns and labels:
Cricetinae gen. sp. [1] = experiment: Inhibition of HNE-induced lung hemorrhage in hamsters after oral administration followed by intratracheal instillation of HNE (10 U/lung); assay type: functional
Outline: (§1)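 Hamsters (n = 6-10) were dosed orally 1 h before intratracheal instillation of HNE (10 U/lung). The read-out was inhibition of the HNE-induced lung hemorrhage.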

Cricetinae gen. sp. [2] = experiment: (§2) Inhibition of HNE-induced lung hemorrhage in hamsters after oral administration of 30 mg/kg followed by intratracheal instillation of HNE (10 U/lung); assay type: functional; outline: as §1
Cricetinae gen. sp. [3] = experiment: as §2; assay type: functional, Cricetulus griseus; outline: as §1
[4] = Solubility was determined at a pH of 4.0 using 1/14 M phosphate citrate buffer; assay type: physicochemical; settings: pH 4
Outline: (§3)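 Solubility was measured in μg/mL in four vehicles: JP13th first fluid (pH ca. 1.2), 1/14 M phosphate citrate buffer (pH ca. 4.0), physiological saline (pH ca. 5.5) and 1/14 M phosphate buffer (pH ca. 7.4).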

[5] = Solubility was determined at a pH of […] using 1/14 M phosphate buffer; assay type: physicochemical; settings: pH 7.4
[6] = Solubility was determined at a pH of 1.2 using first fluid (JP13th); assay type: physicochemical; settings: pH 1.2; outline: as §3
Neutrophil elastase = target: T1, Neutrophil elastase (Homo sapiens, UniProt P08246); experiment: Binding constant derived from inhibition of elastase catalyzed hydrolysis of synthetic substrate
T1 sequence (P08246 whole entry): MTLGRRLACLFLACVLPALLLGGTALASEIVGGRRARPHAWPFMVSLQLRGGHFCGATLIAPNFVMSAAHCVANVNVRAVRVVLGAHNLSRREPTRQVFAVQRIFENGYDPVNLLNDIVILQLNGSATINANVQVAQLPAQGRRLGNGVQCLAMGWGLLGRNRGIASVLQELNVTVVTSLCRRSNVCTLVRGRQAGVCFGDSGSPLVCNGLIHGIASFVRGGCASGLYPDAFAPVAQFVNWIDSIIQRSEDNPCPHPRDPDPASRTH

Row | SMILES | ED50 (Cricetinae gen. sp. [1]) | inhibition in vivo at 30 mg/kg (Cricetinae gen. sp. [2]) | also measured
1 | CC(C)[C@H](NC(=O)Cn1c(-c2ccccc2)nccc1=O)C(=O)c1nnc(C2(C)CC2)o1 | 6.6 mg/kg | – | –
2 | CC(C)[C@H](NC(=O)Cn1c(-c2ccc(F)cc2)ncc(N)c1=O)C(=O)c1nnc(C(C)(C)c2ccccc2)o1 | 10 mg/kg | – | –
3 | CC(C)[C@H](NC(=O)Cn1c(-c2ccccc2)ncc(N)c1=O)C(=O)c1nnc(C2(C)CC2)o1 | – | – | ED50 (Cricetinae gen. sp. [2]): 11 mg/kg
4 | CC(C)[C@H](NC(=O)Cn1c(-c2ccc(F)cc2)nccc1=O)C(=O)c1nnc(C(C)(C)c2ccccc2)o1 | – | 61% | –
5 | CC(C)[C@H](NC(=O)Cn1c(-c2ccc(F)cc2)ncc(N)c1=O)C(=O)c1nnc(Cc2ccccc2)o1 | – | 53% | –
6 | CC(C)[C@H](NC(=O)Cn1c(-c2ccc(F)cc2)ncc(N)c1=O)C(=O)c1nnc(-c2ccccc2)o1 | – | – | inhibition in vivo at 30 mg/kg (Cricetinae gen. sp. [3]): 9%
7 | CC(C)[C@H](NC(=O)Cn1c(-c2ccccc2)ncc(N)c1=O)C(=O)c1nnc(C(C)(C)c2ccccc2)o1 | 25 mg/kg | – | solubility [4]: 26 µg/mL (≈ 50.5 µM); solubility [5]: 20 µg/mL (≈ 38.9 µM); solubility [6]: 499 µg/mL (≈ 970 µM)
8 | CC(C)[C@H](NC(=O)[C@@H]1CCCN1C(=O)[C@@H](NS(C)(=O)=O)C(C)C)C(=O)c1nnc(C(C)(C)C)o1 | – | 17% | –
9 | CC(C)[C@H](NC(=O)Cn1c(-c2ccccc2)nccc1=O)C(=O)c1nnc(C(C)(C)C)o1 | 4 mg/kg | – | –
10 | COc1ccc(-c2nnc(C(=O)[C@@H](NC(=O)Cn3c(-c4ccc(F)cc4)ncc(N)c3=O)C(C)C)o2)cc1 | – | 13% | Ki (Neutrophil elastase): 21.2 nM
11 | Cc1cccc(Cc2nnc(C(=O)[C@@H](NC(=O)Cn3c(-c4ccc(F)cc4)ncc(N)c3=O)C(C)C)o2)c1 | 13 mg/kg | – | –
12 | CC(C)[C@H](NC(=O)COc1cccc(-c2ccccc2)n1)C(=O)c1nnc(C(C)(C)C)o1 | – | 28% | Ki (Neutrophil elastase): 4280 nM
13 | CC(C)C[C@@H]1NC(=O)N(CC(=O)N[C@H](C(=O)c2nnc(C(C)(C)C)o2)C(C)C)C1=O | – | 0% | –
14 | CC(C)c1nnc(C(=O)[C@@H](NC(=O)Cn2c(-c3ccc(F)cc3)ncc(N)c2=O)C(C)C)o1 | – | – | inhibition in vivo at 30 mg/kg (Cricetinae gen. sp. [3]): 79%
15 | CC(C)C(NC(=O)Cn1c(-c2ccc(F)cc2)ncc(N)c1=O)C(=O)C(F)(F)F (centres undefined) | 7.5 mg/kg | – | –
16 | CC(C)[C@H](NC(=O)[C@@H]1Cc2ccccc2N1C(=O)c1c[nH]cn1)C(=O)c1nnc(C(C)(C)C)o1 | – | 81% | Ki (Neutrophil elastase): 79.7 nM
17 | CC(C)[C@H](NC(=O)C1Cc2ccccc2CN1C(=O)c1c[nH]cn1)C(=O)c1nnc(C(C)(C)C)o1 (some centres undefined) | – | 29% | Ki (Neutrophil elastase): 309 nM
